Data from ChEMBL document CHEMBL4689842, “EUbOPEN Chemogenomics Library wave 1” (2021).

Test system: U2OS
Test: Multiplex assay against U2OS
Assay type: toxicity, cell-based
Settings: human
Procedure, shortened: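 On a CQ1 microscope at 37°C and 5% CO2, live cells were imaged after compound addition. They had been stained at seeding with Hoechst33342, BioTracker Green Microtubule Cytoskeleton Dye, MitoTracker Red and Annexin V Alexa Fluor 680. CellPathfinder machine-learning gating assigned cells to Hoechst high-intensity objects or normal cells, normal cells to healthy, pyknosed or fragmented nuclei, and pyknosed cells to mitotic or apoptotic. Tubulin, mitochondrial-mass and membrane-permeability phenotypes are per cents of healthy-nucleus cells.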

[1] = 12 h, 1 µM, compound concentration 1 uM, replicate 1
[2] = 12 h, 1 µM, compound concentration 1 uM, replicate 2
[3] = 12 h, 10 µM, compound concentration 10 uM, replicate 1
[4] = 12 h, 10 µM, compound concentration 10 uM, replicate 2
[5] = 24 h, 1 µM, compound concentration 1 uM, replicate 1
[6] = 24 h, 1 µM, compound concentration 1 uM, replicate 2
[7] = 24 h, 10 µM, compound concentration 10 uM, replicate 1
[8] = 24 h, 10 µM, compound concentration 10 uM, replicate 2

CCCS(=O)(=O)Nc1ccc(F)c(C(=O)c2c[nH]c3ncc(Cl)cc23)c1F [PLX-4720]
Population Apoptotic (%) [1]: 55% | Population Fragmented Nuclei (%) [1]: 6% | Population Healthy Nuclei (%) [1]: 88% | Population Hoechst High Intensity Objects (%) [1]: 2% | Population Membrane Permeable-Phenotype (%) [1]: 14% | Population Mitochondria Different-Phenotype (%) [1]: 21% | Population Mitotic Cells (%) [1]: 44% | Population Normal (%) [1]: 97% | Population Pyknosed Nuclei (%) [1]: 5% | Population Tubulin-Different-Phenotype (%) [1]: 26% | Total Cell Count [1]: 145 | Population Apoptotic (%) [2]: 33% | Population Fragmented Nuclei (%) [2]: 7% | Population Healthy Nuclei (%) [2]: 89% | Population Hoechst High Intensity Objects (%) [2]: 15% | Population Membrane Permeable-Phenotype (%) [2]: 12% | Population Mitochondria Different-Phenotype (%) [2]: 24% | Population Mitotic Cells (%) [2]: 66% | Population Normal (%) [2]: 84% | Population Pyknosed Nuclei (%) [2]: 3% | Population Tubulin-Different-Phenotype (%) [2]: 28% | Total Cell Count [2]: 153 | Population Apoptotic (%) [3]: 50% | Population Healthy Nuclei (%) [3]: 89% | Population Hoechst High Intensity Objects (%) [3]: 3% | Population Membrane Permeable-Phenotype (%) [3]: 8% | Population Mitochondria Different-Phenotype (%) [3]: 30% | Population Mitotic Cells (%) [3]: 50% | Population Normal (%) [3]: 96% | Population Pyknosed Nuclei (%) [3]: 4% | Population Tubulin-Different-Phenotype (%) [3]: 26% | Total Cell Count [3]: 164 | Population Apoptotic (%) [4]: 0% | Population Fragmented Nuclei (%) [4]: 6% | Population Healthy Nuclei (%) [4]: 88% | Population Hoechst High Intensity Objects (%) [4]: 9% | Population Membrane Permeable-Phenotype (%) [4]: 11% | Population Mitochondria Different-Phenotype (%) [4]: 31% | Population Mitotic Cells (%) [4]: 100% | Population Normal (%) [4]: 90% | Population Pyknosed Nuclei (%) [4]: 5% | Population Tubulin-Different-Phenotype (%) [4]: 23% | Total Cell Count [4]: 101 | Population Apoptotic (%) [5]: 43% | Population Fragmented Nuclei (%) [5]: 5% | Population Healthy Nuclei (%) [5]: 86% | Population Hoechst High Intensity Objects (%) [5]: 3% | Population Membrane Permeable-Phenotype (%) [5]: 16% | Population Mitochondria Different-Phenotype (%) [5]: 26% | Population Mitotic Cells (%) [5]: 56% | Population Normal (%) [5]: 96% | Population Pyknosed Nuclei (%) [5]: 7% | Population Tubulin-Different-Phenotype (%) [5]: 22% | Total Cell Count [5]: 201 | Population Apoptotic (%) [6]: 11% | Population Fragmented Nuclei (%) [6]: 3% | Population Healthy Nuclei (%) [6]: 88% | Population Hoechst High Intensity Objects (%) [6]: 11% | Population Membrane Permeable-Phenotype (%) [6]: 9% | Population Mitochondria Different-Phenotype (%) [6]: 25% | Population Mitotic Cells (%) [6]: 88% | Population Normal (%) [6]: 88% | Population Pyknosed Nuclei (%) [6]: 8% | Population Tubulin-Different-Phenotype (%) [6]: 23% | Total Cell Count [6]: 198 | Population Apoptotic (%) [7]: 20% | Population Fragmented Nuclei (%) [7]: 2% | Population Healthy Nuclei (%) [7]: 92% | Population Hoechst High Intensity Objects (%) [7]: 2% | Population Membrane Permeable-Phenotype (%) [7]: 5% | Population Mitochondria Different-Phenotype (%) [7]: 32% | Population Mitotic Cells (%) [7]: 80% | Population Normal (%) [7]: 97% | Population Pyknosed Nuclei (%) [7]: 5% | Population Tubulin-Different-Phenotype (%) [7]: 24% | Total Cell Count [7]: 152 | Population Apoptotic (%) [8]: 57% | Population Fragmented Nuclei (%) [8]: 4% | Population Healthy Nuclei (%) [8]: 91% | Population Hoechst High Intensity Objects (%) [8]: 7% | Population Membrane Permeable-Phenotype (%) [8]: 7% | Population Mitochondria Different-Phenotype (%) [8]: 38% | Population Mitotic Cells (%) [8]: 42% | Population Normal (%) [8]: 92% | Population Pyknosed Nuclei (%) [8]: 3% | Population Tubulin-Different-Phenotype (%) [8]: 32% | Total Cell Count [8]: 93
